Sampled rows, rich in hits. Any-hit rate of the full collection: about 3.1%.
Myeloid diff 2 = compounds promoting myeloid differentiation | ER-HoxA9 myeloid progenitors, lysozyme-GFP differentiation, flow cytometry | calls only at 10 µM | actives 1% (n = 360,000) | AID 624256;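 active = normalized GFP-positive differentiation at or above the plate's own cutoff, the solvent-only control mean plus 3 SD; inconclusive = no clear call, values can overlap the other calls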;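 note: cells exposed to compound for four days before flow analysis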
NadD inh = inhibitors of Staphylococcus aureus NadD; purified NadD enzyme, colorimetric absorbance read-out; inhibition, % at 20 µM; actives 0.78% (n = 360,000); AID 602399; in the data active = inhibition above about 26%
PP5 inh = blocks human protein phosphatase 5 activity | P53041 | purified PP5c, OMFP substrate fluorescence | inhibition, % at 6.7 µM | actives 0.18% (n = 320,000);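 active = inhibition above the campaign's mean inhibition across all tested compounds plus 3 SD, cut at about 9.5% in these data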;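 note: 0% = DMSO only and 100% = 100 µM cantharidin control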
Target sequence (P53041 whole entry, looked up): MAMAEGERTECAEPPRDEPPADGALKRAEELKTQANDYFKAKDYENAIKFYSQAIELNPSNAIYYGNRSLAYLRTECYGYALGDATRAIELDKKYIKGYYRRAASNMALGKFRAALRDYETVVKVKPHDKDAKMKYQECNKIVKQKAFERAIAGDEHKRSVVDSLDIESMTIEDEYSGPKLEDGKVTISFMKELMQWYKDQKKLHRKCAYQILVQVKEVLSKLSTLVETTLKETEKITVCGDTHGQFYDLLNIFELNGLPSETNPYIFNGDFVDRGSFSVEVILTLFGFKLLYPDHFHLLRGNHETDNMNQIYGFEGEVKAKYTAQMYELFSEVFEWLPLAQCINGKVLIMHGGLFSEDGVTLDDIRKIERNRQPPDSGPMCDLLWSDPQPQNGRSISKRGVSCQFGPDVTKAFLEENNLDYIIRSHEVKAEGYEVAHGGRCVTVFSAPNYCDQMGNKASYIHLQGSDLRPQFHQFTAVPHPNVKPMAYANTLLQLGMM
PP1 counter = counter-screen for PP5 inhibitors: inhibitors of human PP1-alpha; actives 0.9% (n = 320,000); purified PP1alpha, OMFP fluorescence; P62136; inhibition, % at 6.7 µM; AID 2235;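 active = inhibition above the mean inhibition of all tested compounds plus 3 SD, computed separately for each screening campaign, cut at about 15% in these data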
HCV core dimer = blocks dimerization of HCV core protein; AID 1899; inhibition, % at 5 µM; TR-FRET GST/Flag-core106 dimerization, 1536-well; actives 0.33% (n = 300,000);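 active = inhibition above the mean of all tested compounds plus 3 SD, set per screening campaign, cut at about 45% in these data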
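Material: Tagged HCV core106 pair (GST and Flag) | Amount: GST-core106 13.5 nM, Flag-core106 17 nM | Medium: KF-containing HEPES buffer, pH 7.45, DTT, CHAPS, BSA | Reagent: Eu donor and XL665 acceptor anti-tag antibodies | Schedule: 4 h at 22.5 °C | Technique: Time-resolved FRET, ex 340 nm, em 617 and 671 nm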
CTSL1 counter = counter-screen for PFM18AAP inhibitors: inhibitors of F. hepatica cathepsin L1. recombinant F. hepatica cathepsin L1, Z-Leu-Arg-MCA fluorescence. inhibition, % at 5.96 µM. actives 0.49% (n = 300,000);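 active = inhibition above the mean of all tested compounds plus 3 SD, set per screening campaign, cut at about 17% in these data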;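 note: 0% = plate median of test compound wells and 100% = 1 µM Z-Phe-Ala-diazomethylketone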
Numbers without * were called inactive.

Screening CN(C)S(=O)(=O)N1CCC(Oc2ccc(C(=O)N3CCCCCCC3)cc2)CC1 returned Myeloid diff 2 inconclusive, NadD inh 4.4, PP5 inh 3.5, PP1 counter 6.5, HCV core dimer -0.9 and CTSL1 counter 2.6.
`COc1ccc(C)cc1NC(=O)c1cc2ccccc2o1` gave Myeloid diff 2 inactive, NadD inh -5.0, PP5 inh 1.3, PP1 counter 1.3, HCV core dimer -0.6 and CTSL1 counter 33.3*.
Screening COc1ccc2oc(C(=O)Nc3ccc(N4CCOCC4)cc3)c(C)c2c1 returned Myeloid diff 2 inactive, NadD inh 12.8, PP5 inh 7.7, PP1 counter 7.5, HCV core dimer 86.2* and CTSL1 counter 4.0.
O=C(OCc1ccccc1)N1CCC2CC1c1ccc(Cl)cc12 (centres undefined) was read as Myeloid diff 2 active and NadD inh 0.6.
For Cc1ccc(NC(=O)Nc2ccc3c(c2)OCO3)c(OC(F)F)c1 the results were Myeloid diff 2 inactive and NadD inh -6.0.
Screening CCOC(=O)c1oc2ccc(S(=O)(=O)n3nc(-c4ccc(OC)cc4)cc3N)cc2c1C returned Myeloid diff 2 inconclusive, NadD inh 19.5, PP5 inh 3.4, PP1 counter 2.0, HCV core dimer 47.1* and CTSL1 counter 5.2.
Screening CCc1cc(=O)oc2cc(C)c(CN3CCCC(C)C3)c(O)c12 (centres undefined) returned Myeloid diff 2 inactive, NadD inh 5.2, PP5 inh 1.4, PP1 counter 8.8, HCV core dimer 61.0* and CTSL1 counter 0.3.
Screening O=C(NN1C(=O)/C(=C/C=C/c2ccco2)SC1=S)c1ccncc1 returned Myeloid diff 2 inactive, NadD inh 3.9, PP5 inh 2.2, PP1 counter 11.6, HCV core dimer 47.2* and CTSL1 counter 3.9.
For CCOC(=O)c1c(C)[nH]c(C(=O)/C(C#N)=C/c2ccc(OC(F)F)c(OC)c2)c1C the results were Myeloid diff 2 active, NadD inh -1.3, PP5 inh 4.2, PP1 counter -0.4, HCV core dimer 4.7 and CTSL1 counter -0.8.
For CCOc1ccc(/C=N/NC(=O)Cc2ccccc2)cc1CN1CC2CC(C1)c1cccc(=O)n1C2 (centres undefined) the results were Myeloid diff 2 inactive, NadD inh 6.1, PP5 inh 5.5 and PP1 counter -2.5.
Screening Cc1ccc(-c2cnc3c(Nc4cccc(OC(F)(F)C(F)F)c4)nccn23)cc1 returned Myeloid diff 2 inactive and NadD inh 4.7.
For COc1cc([N+](=O)[O-])ccc1NC(=O)NNC(=O)c1sccc1C the results were Myeloid diff 2 inactive, NadD inh 0.2, PP5 inh 0.4, PP1 counter -4.2, HCV core dimer -5.0 and CTSL1 counter 4.0.
For CC1=C(C(=O)N2CCCCCC2)CC(CC(=O)NCCN2CCOCC2)C(=O)N1CCCN1CCCC1=O (centres undefined) the results were Myeloid diff 2 inactive and NadD inh 8.7.
`O=C(CSc1nccc(=O)[nH]1)N1N=C2/C(=C/c3ccco3)CCCC2C1c1ccco1` (centres undefined) gave Myeloid diff 2 inactive, NadD inh 24.5, PP5 inh 1.4, PP1 counter 3.5, HCV core dimer 22.1 and CTSL1 counter 17.2*.
For COc1cccc(NC(=O)N2CCC(NC(=O)C(Cc3ccccc3F)NC(C)=O)CC2)c1 (centres undefined) the results were Myeloid diff 2 inactive, NadD inh -3.6, PP5 inh -0.3, PP1 counter 2.8, HCV core dimer -0.7 and CTSL1 counter 0.2.
Screening O=C(CSc1ccc(Cl)cc1)c1ccco1 returned Myeloid diff 2 inactive, NadD inh 3.3, PP5 inh 3.5, PP1 counter 6.5, HCV core dimer 48.8* and CTSL1 counter 6.4.
O=C(O)CN1C(=O)/C(=C\c2cccc(OCc3ccc(Cl)cc3Cl)c2)SC1=S was read as Myeloid diff 2 inactive and NadD inh 30.3*.
For COc1cccc(/C=c2\s/c(=C/C(=O)c3ccc(C)cc3)[nH]c2=O)c1OC the results were Myeloid diff 2 inactive, NadD inh 13.2, PP5 inh -3.4, PP1 counter 2.1, HCV core dimer 13.3 and CTSL1 counter 6.9.
`COc1ccc(C(=O)NCC(=O)OCC(=O)NC2CCCCCC2)cc1` gave Myeloid diff 2 inactive and NadD inh -2.8.
CCSc1nnc(NC(=O)C2Cc3ccccc3CN2C(=O)c2ccco2)s1 (centres undefined) was read as Myeloid diff 2 inactive, NadD inh 21.7, PP5 inh 2.8, PP1 counter 12.4, HCV core dimer 85.3* and CTSL1 counter -1.4.
COc1cccc(/C=N/NC(=O)c2ccc(=O)[nH]n2)c1O was read as Myeloid diff 2 inactive, NadD inh -0.2, PP5 inh 0.0, PP1 counter -0.1, HCV core dimer -1.6 and CTSL1 counter 0.3.
For CN(C)S(=O)(=O)N1CCC(Oc2ccc(C(=O)N3CCCCCC3)cc2)CC1 the results were Myeloid diff 2 active and NadD inh -5.7.
`Cc1cccc(OCC(=O)NCC(=O)N/N=C/c2cc(Br)cc(Br)c2O)c1` gave Myeloid diff 2 inactive, NadD inh 21.6, PP5 inh 0.2, PP1 counter 11.7, HCV core dimer 4.5 and CTSL1 counter 3.6.
For COc1ccccc1N(CC(=O)Nc1ccc(Br)cc1F)S(=O)(=O)c1cccs1 the results were Myeloid diff 2 inactive and NadD inh -6.6.
For Nc1ccc(N)c(C(=O)O)c1 the results were Myeloid diff 2 inactive, NadD inh 33.4*, PP5 inh 1.7, PP1 counter -2.6, HCV core dimer 16.8 and CTSL1 counter -1.1.
Screening CCN(c1ccc(OC)cc1)S(=O)(=O)c1nnc(NC(=O)COc2ccc(C)cc2)s1 returned Myeloid diff 2 inactive, NadD inh 18.2, PP5 inh 2.7, PP1 counter 6.2, HCV core dimer 56.1* and CTSL1 counter -0.9.
`Cc1nc2ncnn2c(C)c1Cc1cccc(C(F)(F)F)c1` gave Myeloid diff 2 active, NadD inh 2.2, PP5 inh -0.5, PP1 counter -3.4, HCV core dimer 2.5 and CTSL1 counter -3.6.
`COc1ccc2[nH]c(=O)c(CN(C3CCCCC3)C(c3nnnn3Cc3ccco3)C(C)C)cc2c1` (centres undefined) gave Myeloid diff 2 inactive, NadD inh 59.1*, PP5 inh 5.6, PP1 counter 20.5*, HCV core dimer 69.5* and CTSL1 counter 13.5.

Compound activity deposited in PubChem by several laboratories.
